Assay results: ChEMBL document CHEMBL4513216, “Probing the Open Global Health Chemical Diversity Library for Multistage-Active Starting Points for Next-Generation Antimalarials” (ACS Infect Dis, 2020)

Assay: Toxicity liver stage against HepG2, at 10uM
Assay type: cell-based
Parameters: test concentration 10 uM, cell line HepG2-A16-CD81EGFP
Conditions: human, HepG2-A16-CD81EGFP cells; read-out: INHIBITION
In short: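 Uninfected HepG2-A16-CD81EGFP cells, 3 × 10^3 per well, 1536-well, plated on prespotted compound at 10 μM final, parasite-free screening media added to match infected plates; puromycin 10 μM positive, DMSO 0.5% negative; run in parallel with 48 h PbLuc assay at 37 °C, 5% CO2; viability by CellTiter-Glo luminescence, normalized to controls.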

| SMILES | cytotoxicity at 10 µM |
| --- | --- |
| COC(=O)c1ccc(Cn2nc(C)cc2C)cc1 | 10.8% |
| CCN(CC)S(=O)(=O)CC(=O)N1CCc2ccc(C)cc21 | -5.77% |
| COc1cccc(C2CCCN2C(=O)c2cc3c([nH]c2=O)CCC3)c1 (stereo not given) | -12% |
| CC(C)c1nccn1C1CCCN(C(=O)c2ccc3[nH]cnc3c2)C1 (stereo not given) | -8.24% |
| CCN(C)c1ncnc2c1CCN(Cc1ccc(OC)cc1)CC2 | 9.88% |
| Cc1cc(CN2CCN(C(=O)NC(C)c3cccnc3)CC2)no1 (stereo not given) | -11.8% |
| CCCNC(=O)c1ccc(-c2ccco2)[nH]c1=O | -5.68% |
| CCc1nnc(CN(CC)C(=O)C(C)n2ccnc2C(C)C)o1 (stereo not given) | 6.23% |
| c1cnn(CC2CN(CCCOc3ccc4c(c3)OCO4)CCO2)c1 (stereo not given) | 0.568% |
| O=C(c1cc(-n2cnnn2)ccc1Cl)N1CCOCC1 | 6.22% |
| CCS(=O)(=O)N1CCC2(CC1)CC(Oc1ccccn1)CO2 (stereo not given) | -1.58% |
| Cc1cc(CN2CCN(C(=O)NC(C)Cn3ccnc3)CC2)no1 (stereo not given) | -8.54% |
| COc1cc(NCCNC(=O)c2ccc3[nH]ccc3c2)cc(OC)c1 | 6.44% |
| CNC(=O)c1sccc1S(=O)(=O)NC | 8.52% |
| CN1CCC(c2[nH]ncc2S(C)(=O)=O)CC1 | -7.06% |
| CCS(=O)(=O)CCN(CC1CCCO1)C1CCCC1 (stereo not given) | -3.52% |
| Cc1ncsc1CNC(=O)NCC1(c2ccc3c(c2)OCO3)CC1 | 14.3% |
| Cn1nc(C(=O)NC2CC2)cc1NC(=O)C1CC1 | -4.02% |
| CNC(=O)c1cn[nH]c1C1CCCN1C(=O)c1cccnc1 (stereo not given) | -23.3% |
| CC(C)NC(=O)Nc1ncc(-c2cccnc2)s1 | 7.05% |
| Cc1ccc(C(=O)N2CCc3c(CN4CCCC4)nn(C)c3C2)cc1C | -4.86% |
| O=C(NCc1ccccn1)N(Cc1ccc(F)cc1F)C1CC1 | -17.5% |

| SMILES | cytotoxicity at 10 µM |
| --- | --- |
| CCS(=O)(=O)NC(CCSC)C(=O)Nc1ccccc1C (stereo not given) | 1.06% |
| O=C(c1ccc(N2CCOCC2)nc1)N1CCCC(n2cccn2)C1 (stereo not given) | -11.2% |
| COC1CCCN(C(=O)Nc2nc(C)n(C)n2)C1 (stereo not given) | 16.3% |
| Cn1ccc(C(=O)N2CCC(Cc3cnc4[nH]ccc4c3)C2)n1 (stereo not given) | -5% |
| CCc1n[nH]c(C2CN(C(=O)c3ccsc3)CCO2)n1 (stereo not given) | 2.24% |
| c1ccc(-c2nnc3n2CCN(Cc2ccc4c(c2)OCCO4)C3)cc1 | 7.66% |
| FC(F)(F)c1cccc(C2(CNCc3ccncc3)CCOCC2)c1 | -6.98% |
| CCn1cnnc1CCNCc1c[nH]nc1-c1ccc(F)cc1 | 1.31% |
| CCCn1nnnc1CN(c1ccc(C)cc1)C(C)C | 4.15% |
| Cc1ccc(C(=O)N2CCC3(CC2)C(=O)NCCN3C)cc1O | -0.081% |
| CN(C1CCN(c2ccccn2)CC1)S(=O)(=O)N1CCOCC1 | -5.23% |
| CC(=O)NCc1ccc(C(=O)Nc2ccc3c(c2)C(=O)NC3)cc1 | 0.202% |
| CN(c1ccncn1)C1CC2(CCN(C(=O)c3cccn3C)C2)C1 (stereo not given) | -8.05% |
| Cc1cc(NC(=O)CN2CCc3cncnc3C2)no1 | -11.5% |
| Cc1cnc(N2CCC3(CCCN(c4ccc(C)nn4)C3)C2)nc1 (stereo not given) | -20.7% |
| O=S(=O)(NCC(O)c1ccc(C(F)(F)F)cc1)C1CC1 (stereo not given) | -6.9% |
| CCN(CC)c1ccc(-c2ccc(C)c(S(N)(=O)=O)c2)nn1 | -7.99% |
| CSc1nccn1-c1cccc(C(=O)NCc2nnc(C)n2C)c1 | -9.46% |
| Cc1ccc(S(C)(=O)=O)cc1C(=O)N1CCCC(n2cncn2)C1 (stereo not given) | -8.21% |
| COCC(=O)N[C@H](C)c1onc(-c2ccc(F)cc2)c1C(=O)O | -8.15% |
| Fc1cccc(CN2CCC[C@@H](Cn3nnc(-c4ccccn4)n3)C2)c1 | 3.33% |
| O=C(c1cc2c(s1)CCC2)N1CCC(c2ccncc2)CC1 | 39.7% |

| SMILES | cytotoxicity at 10 µM |
| --- | --- |
| CC(C)n1ccc(C(=O)OCC2CC(=O)N(Cc3ccccc3)C2)n1 (stereo not given) | 0.379% |
| Cc1ccc(N2CCCc3sc(C(=O)NCCC#N)nc32)nn1 | 11.6% |
| Cc1ccc(NC2CCN(C(=O)c3cc(C)no3)CC2)nn1 | -11.6% |
| CS(=O)(=O)NCc1ncn2c1CN(Cc1cccs1)CCC2 | -66.8% |
| CNc1cccc(CC2COCCN(C(=O)c3cnn(C)c3)C2)n1 (stereo not given) | 2.64% |
| O=C1O[C@@H]2CN(C3CCOCC3)C[C@@H]2N1CCc1cccc(Cl)c1 | -1.11% |
| CNC(=O)CS(=O)(=O)Cc1coc(-c2ccc(OC)cc2)n1 | -2.95% |
| CCN1CCN(CC(O)c2ccc(Br)cc2)CC1 (stereo not given) | -6.95% |
| CCS(=O)(=O)NC(CCSC)C(=O)Nc1ccc(C)cc1C (stereo not given) | -8.9% |
| Cc1nnc([C@@]23CCO[C@@H]2CCN(Cc2scnc2C)C3)o1 | -111% |
| CN(C)[C@@H]1CCN(C(=O)c2ccccn2)[C@H]1Cc1cnn(C)c1 | -70% |
| O=C(NC1CC1)[C@H]1C[C@H]2OCC[C@H]2N(Cc2ccc3ccccc3n2)C1 | -62.6% |
| CN(C)C(=O)N1CCN(C(=O)CCc2ccccc2)[C@H]2CS(=O)(=O)C[C@H]21 | -17.1% |
| Cc1n[nH]cc1CNc1ccc2c(c1)N(C(=O)OC(C)(C)C)CCC2 | -1.97% |
| CC(C)N(C)Cc1cnc2n1CCN(Cc1cccc(C#N)c1)C2 | 7.48% |
| O=C(c1ccnnc1)N1C[C@@H](OCC2CCOCC2)[C@H]2OCCC[C@H]21 | -4.66% |
| CCCc1cncnc1N1CCC(NCCc2nc(O)cc(O)n2)CC1 | 5.99% |
| OCC1CCCN1c1cc(N2CCN(c3ccccn3)CC2)ncn1 (stereo not given) | 3.97% |
| Cc1[nH]c2c(F)cccc2c1CC(=O)NC1CCCCNC1=O (stereo not given) | 19.1% |
| CC(C)Nc1ncccc1C(=O)NCc1cnc(N(C)C)n1C | -10.1% |
| Cc1cc(C(C)(O)CNC(=O)OC(C)(C)C)c(C)o1 (stereo not given) | 10.5% |
| Cn1nc(C2CC2)cc1C(=O)N1CCC(c2nnsc2S(C)(=O)=O)CC1 | -0.81% |

| SMILES | cytotoxicity at 10 µM |
| --- | --- |
| CC(CS(C)(=O)=O)N(C(=O)CCc1ccsc1)C1CC1 (stereo not given) | 1.97% |
| NC1CCN(c2nccn3c(=O)[nH]nc23)CC1 | 3.65% |
| COCC1CN(C(=O)Cc2ccccn2)Cc2ncn(C)c21 (stereo not given) | 1.73% |
| O=C(CCOc1ccc(F)cc1)N1CCCC1Cn1cccn1 (stereo not given) | -2.7% |
| CNC(=O)N1CCC2(CC1)CC[C@@]1(C(=O)NC)CN(S(C)(=O)=O)C[C@@H]21 | -3.91% |
| Cc1ccccc1CN1CCCN(C(=O)c2ccn(C)c(=O)c2)CC1 | 1.62% |
| CCOCCN1CCN(Cc2cccc(C(=O)N(C)C)c2)CC1C (stereo not given) | 3.57% |
| COCCN1Cc2ccccc2C2(CCN(S(C)(=O)=O)CC2)C1 | 0.121% |
| Cn1cc(CCNC(=O)NC2CCN(Cc3ccccn3)CC2)cn1 | -16.4% |
| Cn1cc(-c2nc(CN3CCN(CCO)CC3)cs2)cn1 | -2.66% |
| COCC(=O)NCCn1ccc2c(OC)cccc21 | 3.07% |
| O=C(c1ccccn1)N1CCc2nc(-c3cnccn3)nc(O)c2C1 | 0.487% |
| CCc1cc(O)n2nc(C3CCN(C(=O)c4cccnc4)CC3)cc2n1 | 7.09% |
| CN1CCCN(C(=O)c2ccc3c(c2)nc(N2CCOCC2)n3C)CC1 | -11.9% |
| N#CC1(C(=O)N2CCOC(c3ccc(Cl)cc3)C2)CCCC1 (stereo not given) | 1.36% |
| CC(C)(C)CCN1CCN(c2snc(Cl)c2C#N)CC1 | 38.1% |
| Cc1cc(CN2C[C@@H]3CN(C(=O)c4ccsc4)CCO[C@@H]3C2)no1 | -131% |
| Cc1nc(C)c(C(=O)NCCNC(=O)Cc2cccc(F)c2)s1 | -8.45% |
| O=C1CSC(c2ccc3c(c2)OCO3)c2cn[nH]c2N1 (stereo not given) | 4.29% |
| Cc1cnn(CCNCc2nnc(-c3ccc(F)cc3)o2)c1 | -43.9% |
| CN(C)c1cc(CNC(=O)c2cccnc2O)ccn1 | -5.26% |
| Fc1cnc(N2CCCn3c(nnc3Cn3ccnc3)C2)nc1 | -140% |

| SMILES | cytotoxicity at 10 µM |
| --- | --- |
| COc1ccccc1S(=O)(=O)N1CCN(C)[C@@H]2CS(=O)(=O)C[C@@H]21 | 19.3% |
| COc1ccc(CN(C(=O)C2CCOCC2)c2ccncc2)cc1 | 8.5% |
| CCS(=O)(=O)CC(=O)NC(C)c1ccccc1Oc1ccccc1 (stereo not given) | -2.97% |
| Cc1ccc(S(=O)(=O)Nc2ccc(-n3cccc3C(=O)O)c(C)c2)cc1 | -3.94% |
| O=C1CCCN1Cc1ncn2c1CN(C(=O)C1CC=CC1)CCC2 | 6.4% |
| COc1ccccc1CC1CCN(C(=O)CCN2CCOC2=O)CC1 | 3.76% |
| Cc1nn(CN(CC(C)C)C2CC2)c(=O)c2noc(C)c12 | -3.39% |
| CC(C)(O)CCc1cccc(C(=O)NCc2nccs2)c1 | -50.7% |
| CCc1nc(CNC2CCCCNC2=O)cs1 (stereo not given) | 8.74% |
| c1cnc(NC[C@@H]2CCC[C@@H]3CN(Cc4csnn4)C[C@@H]32)nc1 | -126% |
| Cc1ccc(N2CCN(C(=O)COc3nccc(C)n3)CC2)nn1 | -25.1% |
| COCC(=O)N1Cc2c(-c3cccc(C)c3)nc(N)nc2C1C (stereo not given) | -0.607% |
| Cc1noc(C)c1CN(C)Cc1csc(-c2ccccc2F)n1 | 37.2% |
| CSCc1cc(F)ccc1CNCc1cccc(O)c1 | -3.58% |
| CC(=O)N1[C@H](Cn2cncn2)C[C@@H]2CN(Cc3cccnc3)CC[C@@H]21 | 3.16% |
| COC(=O)C1CCCN1Cc1ccco1 (stereo not given) | 9.21% |
| CS(=O)(=O)CCc1ncnn1-c1ccc(F)c(Cl)c1 | -4.56% |
| O=C(c1ccc[nH]1)N1CCCn2c(nnc2Cn2cccn2)C1 | 8.06% |
| Cn1nc(CO)c2c1CCN(c1ncnc3c1CCNCC3)C2 | 0.549% |
| CCn1ncc(C(=O)N2CCN(CC3CCCO3)CC2)c1C (stereo not given) | -11.6% |
| Cc1nc2c(c(N3CCCC(CO)C3)n1)CCN(Cc1ccco1)CC2 (stereo not given) | -0.044% |
| CCc1ccc(CN2C[C@H](OCC(=O)N(C)C)[C@H]3COC[C@H]32)o1 | 2.46% |
